Screening results as filed in PubChem.
This is a sample that favours compounds with a hit; in the whole collection about 1.8% have one here.
ABHD4 inh: ABHD4 inhibitors, primary screen, biochemical, fluorescence polarization, mouse; purified mABHD4, FP-Rh probe fluorescence polarization; actives 0.54% (n = 370,000); inhibition, % at 8.92 µM; AID 720543, 2013; (Lyso)-N-acylphosphatidylethanolamine lipase (Mus musculus), Q8VD66;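 active means inhibition exceeding the mean over every tested compound plus 3 SD, cut at about 30% in these data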;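 further: 0% = plate median of compound wells and 100% = S159A mutant with DMSO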
Target sequence (Q8VD66 whole entry, looked up): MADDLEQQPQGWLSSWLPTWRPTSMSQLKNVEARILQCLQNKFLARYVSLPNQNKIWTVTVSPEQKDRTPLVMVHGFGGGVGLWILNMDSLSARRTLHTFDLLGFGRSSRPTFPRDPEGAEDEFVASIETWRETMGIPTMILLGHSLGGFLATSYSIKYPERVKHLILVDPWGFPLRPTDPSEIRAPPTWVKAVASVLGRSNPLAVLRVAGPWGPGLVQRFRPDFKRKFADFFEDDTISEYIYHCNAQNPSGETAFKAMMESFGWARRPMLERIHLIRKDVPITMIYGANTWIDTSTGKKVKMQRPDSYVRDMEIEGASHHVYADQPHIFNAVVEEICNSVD
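System: mouse ABHD4 enzyme, wild type / Medium: HEPES pH 7.0, NaCl, Pluronic buffer / Reagent: FP-Rh activity-based fluorescent probe / Control set: S159A mutant high control, sample median low control / Detection: fluorescence polarization with parallel and perpendicular emission, 525/598 nm / Schedule: 45 min + 60 min at 25 °C / Compound dosing: 8.92 µM, single dose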
Tn7 DDE FP: inhibitors of Tn7 peptide binding to fibrin DD(E), primary screen, biochemical, fluorescence polarization, human fibrin, Tn7 probe. FP displacement of FITC-Tn7 peptide from fibrin DD(E); 0% = median of compound wells per plate. actives 0.13% (n = 370,000). inhibition, % at 8.3 µM. AID 720508, 2013;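 active means inhibition above the mean of compounds falling within the control limits plus 3 SD of them, cut at about 14% in these data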;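 further: 0% = plate median of compound wells and 100% = 10 µM Aha-Tn7 peptide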
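Also added: labelled Tn7 tracer, 0.1 µM; Assay system: human fibrin DD(E) protein; Amount: 2 µM fibrin DD(E); Schedule: 10 min compound pre-incubation, 3 h probe incubation at room temperature; Repeats: one replicate per compound; Read-out basis: percent inhibition; Measured by: fluorescence polarization of the labelled Tn7 tracer.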
DDE Tn6 FP inh: inhibitors of Tn6 peptide binding to fibrin DD(E), primary screen, biochemical, fluorescence polarization, human fibrin, Tn6 probe | actives 0.21% (n = 370,000) | Fibrinogen beta chain (Homo sapiens), P02675 | inhibition, % at 8.3 µM | Fibrin DD(E) TRITC-Tn6 fluorescence polarization displacement;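 active means inhibition above a per-campaign cutoff: mean of compounds within control limits plus 3 SD, cut at about 15% in these data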;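 further: 0% = median of all compound wells on the plate and 100% = blocking peptide control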
TCR-CD3 inh: inhibitors of human TCR-CD3 interaction, primary screen, biochemical, fluorescence, TAMRA-labeled TCR probe. T-cell receptor (TCR). inhibition, % at 9.4 µM. actives 0.37% (n = 360,000). AID 651800, 2012;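 further: recombinant mutant TCR 2C K166C tagged with TAMRA read by polarization; 0% = receptor in buffer alone and 100% = receptor with positive control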
HTRA1 inhibitor: HTRA1 serine protease inhibitors, primary screen, biochemical, fluorescence polarization, HTS; Q92743; recombinant HTRA1, FP-rhodamine activity-based probe; inhibition, % at 5.96 µM; actives 0.5% (n = 340,000); in the data active means inhibition above about 36%;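 further: 0% = enzyme with DMSO and 100% = wells lacking enzyme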
SIAE primary: human SIAE inhibitors, primary screen, biochemical, fluorescence polarization, FP-Rh probe, 1536-well HTS. SIAE FP-Rh probe binding. inhibition, % at 9.66 µM. actives 0.69% (n = 370,000);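 active means inhibition above a cutoff: mean of compounds within the control limits plus 3 SD of those, cut at about 17% in these data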;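 further: 0% = plate median of compound wells and 100% = probe without SIAE protein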
BSA probe FL: compounds interfering with TAMRA-BSA probe, counter-screen for TCR-CD3 interaction inhibitor project, biochemical, fluorescence, TAMRA-labeled BSA; shares compounds with TCR-CD3 inh; TAMRA-labeled BSA probe fluorescence counterscreen; AID 652035, 2013; actives 10% (n = 1,200); inhibition, % at 9.4 µM; in the data active means inhibition above about 23%;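 further: 0% = buffer low control and 100% = reference high control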
TCR-CD3 inh conf: TCR-CD3 interaction inhibitors, retest, confirmation, biochemical, fluorescence, TAMRA-labeled TCR probe; shares compounds with TCR-CD3 inh; TAMRA-labeled TCR probe fluorescence binding assay; inhibition, % at 9.4 µM; actives 48% (n = 1,200); AID 652036, 2013
Tn7 DDE conf: inhibitors of Tn7 peptide binding to fibrin DD(E), confirmation, biochemical, fluorescence polarization, human fibrin, Tn7 probe | shares compounds with Tn7 DDE FP | FP displacement of TRITC-Tn7 peptide from DD(E); 0% set at plate's compound-well median | inhibition, % at 8.3 µM | actives 5% (n = 460) | AID 720628, 2013;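 active means inhibition above the campaign cutoff, the mean of compounds within control limits plus 3 SD, cut at about 14% in these data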;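 further: 100% = median FP of high control wells holding Aha-Tn7 inhibitor peptide; displacers lower polarization since freed probe rises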
Tn7 DDE ctr: DD(E)-Tn7 binding inhibition, counter-screen; AID 720633; fibrin DD(E), TRITC-Tn7 probe displacement, fluorescence polarization; actives 3% (n = 460); shares compounds with Tn7 DDE FP; inhibition, % at 8.3 µM;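 active means inhibition above the cutoff, the mean of compounds lying between the control bounds plus 3 SD of those compounds, cut at about 17% in these data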;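 further: 0% = median of compound sample wells and 100% = excess unlabeled Aha-Tn7 peptide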
* marks the source's active call; other numbers are inactive results; nt = no result given. Unless noted, no stated cut-off is given here; in the data, active means inhibition above about 19%; inactive means the rest.

SMILES	ABHD4 inh	Tn7 DDE FP	DDE Tn6 FP inh	TCR-CD3 inh	HTRA1 inhibitor	SIAE primary	BSA probe FL	TCR-CD3 inh conf	others
O=C(N/N=C/c1cc2c(cc1[N+](=O)[O-])OCO2)c1ccccn1	6.0	-1.4	2.5	-5.0	12.1	0.2	nt	nt
O=C(OCc1ccccc1)c1ccc(Br)o1	-2.6	5.2	2.6	48.2*	-0.8	1.5	-0.2	-0.6
Cc1cc2nc3c(=O)[nH]c(=O)[nH]c3nc2c([N+](=O)[O-])c1N	18.3	31.2*	-5.7	24.4*	28.9	11.7	84.9*	102.8*	Tn7 DDE conf=11.3;Tn7 DDE ctr=7.1
O=C(NCc1ccc2[nH]c3c(c2c1)CCCC3)c1ccc(S(=O)(=O)N2CCCCC2)cc1	-15.2	-17.9	4.5	-3.9	-5.3	2.0	nt	nt
COC(=O)C1CCC(CNC(=O)C(Cc2ccc3c(c2)OCO3)NC(C)=O)CC1 (stereo not drawn)	-0.2	-6.7	6.7	nt	nt	9.1	nt	nt
CCN1CCN(c2ccc(S(=O)(=O)N3CCCCC3)cc2NC(=O)/C=C/c2ccc(F)cc2)CC1	17.4	-3.4	-0.5	9.0	-11.0	-2.0	nt	nt
CCN(CC)C(=O)CC[C@@H]1CC[C@]2(CCCN(Cc3cccc4ccccc34)C2)O1	-2.8	-4.6	6.1	nt	nt	2.8	nt	nt
O=C(O)c1cccc(-n2cccc2/C=C2/NC(=O)N(c3ccc(Cl)cc3)C2=O)c1	4.1	-2.9	-1.0	36.0*	11.1	-1.9	-11.4	31.3*
CNC(=S)NNC(=O)c1cccn(Cc2cccc(Cl)c2)c1=O	12.7	1.2	7.7	21.7*	-0.9	9.4	-9.1	26.6*
Cc1ccccc1S(=O)(=O)N1CCCc2nc(C)c(C)cc21	4.7	13.3	12.4	-2.8	nt	1.4	nt	nt
Cc1csc(NC(=O)CSc2sc3c(O)cc(=O)[nH]c3c2C#N)n1	-1.4	-1.9	-12.6	23.2*	-8.0	-24.8	-12.0	1.3
O=S1(=O)c2c(NCc3ccco3)cccc2Oc2ccccc2CN1Cc1cn(Cc2ccccc2C(F)(F)F)nn1	-8.3	4.1	-5.4	nt	nt	11.3	nt	nt
CCCCCCCCN1C(=O)[C@@H](CC(=O)NCC2CCCCC2)C[C@@]2(C(=O)OC)C1=C[C@H](COCc1ccccc1)O[C@@H]2C	0.1	-4.1	1.9	nt	nt	4.3	nt	nt
NC(=O)[C@@H]1CC2(CC(c3cccc(NC(=O)CC(c4ccccc4)c4ccccc4)c3)=NO2)CN1C(=O)COc1ccc(Cl)cc1 (stereo partly drawn)	-72.6	-6.5	-5.2	31.9*	-124.8	-67.7	14.3	30.9*
CCc1ccc(N2CC(C(=O)OCc3nc4ccsc4c(=O)[nH]3)CC2=O)cc1 (stereo not drawn)	3.3	-5.2	-0.1	27.3*	12.2	-1.6	-11.4	12.2
CCC(=O)N(Cc1cc2c(C)ccc(C)c2[nH]c1=O)C1CCCCC1	5.2	9.3	4.7	28.9*	-1.3	3.5	-1.5	0.1
CN(CCOC(=O)c1cc2ccccc2o1)C1CN(Cc2cn(Cc3ccccc3C(F)(F)F)nn2)S(=O)(=O)C1 (stereo not drawn)	-14.7	4.8	-0.2	nt	nt	-3.2	nt	nt
O=C(O)c1c[nH]c2c([N+](=O)[O-])cccc2c1=O	9.2	4.2	-4.7	23.7*	3.6	1.3	-5.1	22.8*
COc1cccc(NC(=O)CN(C)C(=O)/C=C/c2cn(-c3ccccc3)nc2-c2ccc(OC)c(OC)c2)c1	-85.2	-0.9	-1.6	15.8	-109.5	-80.7	nt	nt
CCOC(=O)c1cnc(Cc2ccccc2)[nH]c1=O	0.3	4.2	3.1	33.4*	0.1	-2.8	2.0	0.6
Cc1cc(O)c(Sc2ncn[nH]2)cc1NS(=O)(=O)c1ccc(Cl)cc1	3.1	-2.5	-6.3	2.1	5.2	11.4	nt	nt
O=C(OCc1cn(Cc2cccc(C(F)(F)F)c2)nn1)N1CCOCC1	-0.6	-0.8	0.4	nt	nt	-2.7	nt	nt
COc1ccc(CCNC(=O)CSc2ccccc2)cc1OC	-2.6	-3.2	1.4	-0.9	-1.6	7.2	nt	nt
NC(=O)[C@H]1CC2(CC(c3cccc(NC(=O)COc4ccc(Cl)cc4)c3)=NO2)CN1C(=O)CC(c1ccccc1)c1ccccc1 (stereo partly drawn)	-85.4	-6.3	-2.4	54.3*	-101.4	-73.0	11.5	30.1*
COc1cccc2sc(Nc3nc4ccc(NC(C)=O)cc4s3)nc12	3.1	-3.3	-15.3	2.1	3.7	-3.0	nt	nt
O=c1[nH]c(=S)[nH]c2c1C(c1ccc(Br)cc1)c1c([nH]c(=S)[nH]c1=O)O2	-31.6	4.6	-8.2	22.3*	-43.9	-144.9	-6.7	18.0
CN[C@H]1C[C@H]2c3[nH]c4c(-c5ccc6c(c5)OCO6)cccc4c3CCN2C[C@H]1[C@H](C)O	19.4	-6.0	-5.7	nt	nt	3.1	nt	nt
CC(=O)Nc1ccc(OCC(C)CN2CCC(C(O)(c3ccccc3)c3ccccc3)CC2)cc1 (stereo not drawn)	-3.6	-1.9	-5.6	nt	nt	3.2	nt	nt
CN(CC1CCOCC1)C(=O)CC1C(=O)NCCN1C/C=C/c1ccccc1 (stereo not drawn)	-0.2	3.8	-4.8	94.7*	3.0	-1.7	-0.7	-0.4
C[C@H]1Cn2nncc2Cn2c3ccccc3c(=O)n21	4.8	-13.8	1.9	nt	nt	0.4	nt	nt
